Measurements published in ChEMBL document CHEMBL3046615, “Isolation of nematicidal compounds from Tagetes patula L. yellow flowers: structure-activity relationship studies against cyst nematode Heterodera zeae infective stage larvae” (2011).
Activity calls are given as the source filed them. No cut-off for these calls is given here.

Columns and labels:
[1] = system: Heterodera zeae; experiment: Nematicidal activity against Heterodera zeae infective stage larvae assessed as nematode mortality at 1% under dark conditions measured 24 hr post dose by stereoscopic microscopy; type: functional
Method in brief: (§1)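 Freshly hatched H. zeae second-stage juveniles, 100 per Petri plate, three replicates. Samples in MeOH, DMSO or water were tested in glass cavity blocks; petroleum ether samples were dried onto the block and larvae transferred on agar pieces. Percentages are dilutions of 30 mg/mL stocks (extracts/fractions) or 1 mg/mL stocks (pure compounds). Incubated at 28 ± 2 °C in light or dark box; mortality averaged over three replicates.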

[2] = system: Heterodera zeae; experiment: Nematicidal activity against Heterodera zeae infective stage larvae assessed as nematode mortality at 0.125% under light conditions measured 24 hr post dose by stereoscopic microscopy; type: functional; method in brief: as §1
[3] = system: Heterodera zeae; experiment: Nematicidal activity against Heterodera zeae infective stage larvae assessed as nematode mortality at 0.25% under light conditions measured 24 hr post dose by stereoscopic microscopy; type: functional; method in brief: as §1
[4] = system: Heterodera zeae; experiment: Nematicidal activity against Heterodera zeae infective stage larvae assessed as nematode mortality at 0.5% under light conditions measured 24 hr post dose by stereoscopic microscopy; type: functional; method in brief: as §1
[5] = system: Heterodera zeae; experiment: Nematicidal activity against Heterodera zeae infective stage larvae assessed as nematode mortality at 1% under light conditions measured 24 hr post dose by stereoscopic microscopy; type: functional; method in brief: as §1
[6] = system: Heterodera zeae; experiment: Nematicidal activity against Heterodera zeae infective stage larvae assessed as nematode mortality at 0.125% under dark conditions measured 5 to 60 min post dose by stereoscopic microscopy; type: functional, organism-based
Method in brief: (§2)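 H. zeae freshly hatched second-stage juveniles, 100 per plate, three replicates, at 28 ± 2 °C under light or in a dark box. Dilutions are % of a stock: 30 mg/mL for extracts/fractions, 1 mg/mL for pure compounds. Methanol-, DMSO- or water-soluble samples were tested in glass cavity blocks. Petroleum ether-soluble samples were air-dried in the block and covered with agar pieces bearing cultured larvae. Mortality was followed over 5–60 min; each value is the mean of three experiments.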

[7] = system: Heterodera zeae; experiment: Nematicidal activity against Heterodera zeae infective stage larvae assessed as nematode mortality at 0.25% under dark conditions measured 5 to 60 min post dose by stereoscopic microscopy; type: functional, organism-based; method in brief: as §2
[8] = system: Heterodera zeae; experiment: Nematicidal activity against Heterodera zeae infective stage larvae assessed as nematode mortality at 0.5% under dark conditions measured 5 to 60 min post dose by stereoscopic microscopy; type: functional, organism-based; method in brief: as §2
[9] = system: Heterodera zeae; experiment: Nematicidal activity against Heterodera zeae infective stage larvae assessed as nematode mortality at 1% under dark conditions measured 5 to 60 min post dose by stereoscopic microscopy; type: functional, organism-based; method in brief: as §2
[10] = system: Heterodera zeae; experiment: Nematicidal activity against Heterodera zeae infective stage larvae assessed as nematode mortality at 2% under dark conditions measured 5 to 60 min post dose by stereoscopic microscopy; type: functional, organism-based; method in brief: as §2
[11] = system: Heterodera zeae; experiment: Nematicidal activity against Heterodera zeae infective stage larvae assessed as nematode mortality at 5% under dark conditions measured 5 to 60 min post dose by stereoscopic microscopy; type: functional, organism-based; method in brief: as §2
[12] = system: Heterodera zeae; experiment: Nematicidal activity against Heterodera zeae infective stage larvae assessed as nematode mortality at 0.125% under light conditions measured 5 to 60 min post dose by stereoscopic microscopy; type: functional, organism-based; method in brief: as §2
[13] = system: Heterodera zeae; experiment: Nematicidal activity against Heterodera zeae infective stage larvae assessed as nematode mortality at 0.25% under light conditions measured 5 to 60 min post dose by stereoscopic microscopy; type: functional, organism-based; method in brief: as §2
[14] = system: Heterodera zeae; experiment: Nematicidal activity against Heterodera zeae infective stage larvae assessed as nematode mortality at 0.5% under light conditions measured 5 to 60 min post dose by stereoscopic microscopy; type: functional, organism-based; method in brief: as §2
[15] = system: Heterodera zeae; experiment: Nematicidal activity against Heterodera zeae infective stage larvae assessed as nematode mortality at 1% under light conditions measured 5 to 60 min post dose by stereoscopic microscopy; type: functional, organism-based; method in brief: as §2
[16] = system: Heterodera zeae; experiment: Nematicidal activity against Heterodera zeae infective stage larvae assessed as nematode mortality at 2% under light conditions measured 5 to 60 min post dose by stereoscopic microscopy; type: functional, organism-based; method in brief: as §2
[17] = system: Heterodera zeae; experiment: Nematicidal activity against Heterodera zeae infective stage larvae assessed as nematode mortality at 5% under light conditions measured 5 to 60 min post dose by stereoscopic microscopy; type: functional, organism-based; method in brief: as §2
[18] = system: Heterodera zeae; experiment: Nematicidal activity against Heterodera zeae infective stage larvae assessed as nematode mortality at 0.125% under dark conditions measured 24 hr post dose by stereoscopic microscopy; type: functional; method in brief: as §1
[19] = system: Heterodera zeae; experiment: Nematicidal activity against Heterodera zeae infective stage larvae assessed as nematode mortality at 0.25% under dark conditions measured 24 hr post dose by stereoscopic microscopy; type: functional; method in brief: as §1
[20] = system: Heterodera zeae; experiment: Nematicidal activity against Heterodera zeae infective stage larvae assessed as nematode mortality at 0.5% under dark conditions measured 24 hr post dose by stereoscopic microscopy; type: functional; method in brief: as §1
[21] = system: Heterodera zeae; experiment: Nematicidal activity against Heterodera zeae infective stage larvae assessed as nematode mortality at 0.5% under light conditions measured 48 hr post dose by stereoscopic microscopy; type: functional; method in brief: as §1
[22] = system: Heterodera zeae; experiment: Nematicidal activity against Heterodera zeae infective stage larvae assessed as nematode mortality at 0.125% under light conditions measured 48 hr post dose by stereoscopic microscopy; type: functional; method in brief: as §1
[23] = system: Heterodera zeae; experiment: Nematicidal activity against Heterodera zeae infective stage larvae assessed as nematode mortality at 0.25% under light conditions measured 48 hr post dose by stereoscopic microscopy; type: functional; method in brief: as §1
[24] = system: Heterodera zeae; experiment: Nematicidal activity against Heterodera zeae infective stage larvae assessed as nematode mortality at 0.125% under dark conditions measured 48 hr post dose by stereoscopic microscopy; type: functional; method in brief: as §1
[25] = system: Heterodera zeae; experiment: Nematicidal activity against Heterodera zeae infective stage larvae assessed as nematode mortality at 0.25% under dark conditions measured 48 hr post dose by stereoscopic microscopy; type: functional; method in brief: as §1
[26] = system: Heterodera zeae; experiment: Nematicidal activity against Heterodera zeae infective stage larvae assessed as nematode mortality at 1% under light conditions measured 48 hr post dose by stereoscopic microscopy; type: functional; method in brief: as §1
[27] = system: Heterodera zeae; experiment: Nematicidal activity against Heterodera zeae infective stage larvae assessed as nematode mortality at 0.125% under dark conditions measured 72 hr post dose by stereoscopic microscopy; type: functional; method in brief: as §1
[28] = system: Heterodera zeae; experiment: Nematicidal activity against Heterodera zeae infective stage larvae assessed as nematode mortality at 0.25% under dark conditions measured 72 hr post dose by stereoscopic microscopy; type: functional; method in brief: as §1
[29] = system: Heterodera zeae; experiment: Nematicidal activity against Heterodera zeae infective stage larvae assessed as nematode mortality at 1% under dark conditions measured 48 hr post dose by stereoscopic microscopy; type: functional; method in brief: as §1
[30] = system: Heterodera zeae; experiment: Nematicidal activity against Heterodera zeae infective stage larvae assessed as nematode mortality at 0.5% under dark conditions measured 48 hr post dose by stereoscopic microscopy; type: functional; method in brief: as §1

| Structure (SMILES) | mortality [1] [%] | mortality [2] [%] | mortality [3] [%] | mortality [4] [%] | mortality [5] [%] | Activity [6] | Activity [7] | Activity [8] | Activity [9] | Activity [10] | Activity [11] | Activity [12] | Activity [13] | Activity [14] | Activity [15] | Activity [16] | Activity [17] | mortality [18] [%] | mortality [19] [%] | mortality [20] [%] | further results |
| --- | --- | --- | --- | --- | --- | --- | --- | --- | --- | --- | --- | --- | --- | --- | --- | --- | --- | --- | --- | --- | --- |
| c1csc(-c2ccc(-c3cccs3)s2)c1 [ALPHA-TERTHIENYL] | 100 | 100 | 100 | 100 | 100 | inactive | inactive | inactive | inactive | inactive | inactive | inactive | inactive | inactive | inactive | inactive | inactive | 100 | 100 | 100 | – |
| CCCCC/C=C\C/C=C\CCCCCCCC(=O)O [LINOLEIC ACID] | 100 | 100 | 100 | 100 | 100 | inactive | inactive | inactive | inactive | inactive | inactive | inactive | inactive | inactive | inactive | inactive | inactive | 100 | 100 | 100 | – |
| O=C(O)c1cc(O)c(O)c(O)c1 [GALLIC ACID] | 100 | 100 | 100 | 100 | 100 | inactive | inactive | inactive | inactive | inactive | inactive | inactive | inactive | inactive | inactive | inactive | inactive | 100 | 100 | 100 | – |
| C[C@@H]1O[C@@H](OC[C@H]2O[C@@H](Oc3c(-c4ccc(O)c(O)c4)oc4cc(O)cc(O)c4c3=O)[C@H](O)[C@@H](O)[C@@H]2O)[C@H](O)[C@H](O)[C@H]1O [RUTIN] | 100 | 0 | 0 | 100 | 100 | inactive | inactive | inactive | inactive | inactive | inactive | inactive | inactive | inactive | inactive | inactive | inactive | 0 | 0 | 100 | mortality [21]: 100%; mortality [22]: 100%; mortality [23]: 100%; mortality [24]: 70%; mortality [25]: 70%; mortality [26]: 100%; mortality [27]: 70%; mortality [28]: 70% |
| O=C(O)c1ccc(O)c(O)c1 [PROTOCATECHUIC ACID] | 40 | 50 | 50 | 50 | 100 | inactive | inactive | inactive | inactive | inactive | inactive | inactive | inactive | inactive | inactive | inactive | inactive | 10 | 10 | 40 | mortality [21]: 100%; mortality [22]: 100%; mortality [23]: 100%; mortality [24]: 100%; mortality [25]: 100%; mortality [29]: 100%; mortality [30]: 100% |
| COc1cc(C(=O)O)cc(OC)c1OC [3,4,5-TRIMETHOXYBENZOIC ACID] | 100 | 90 | 90 | 100 | 100 | inactive | inactive | inactive | inactive | inactive | inactive | inactive | inactive | inactive | inactive | inactive | inactive | 80 | 90 | 90 | mortality [22]: 100%; mortality [23]: 100%; mortality [24]: 100%; mortality [25]: 100%; mortality [30]: 100% |
| COC(=O)c1ccc(O)c(O)c1 [METHYL PROTOCATECHUATE] | 60 | 50 | 50 | 70 | 100 | inactive | inactive | inactive | inactive | inactive | inactive | inactive | inactive | inactive | inactive | inactive | inactive | 10 | 10 | 20 | mortality [21]: 100%; mortality [22]: 100%; mortality [23]: 100%; mortality [24]: 100%; mortality [25]: 100%; mortality [29]: 100%; mortality [30]: 100% |
